This is a sample that favours compounds with a hit; in the whole collection about 4.2% have one here.
KCNQ1 act = potentiators or activators of KCNQ1 channel, primary screen, cell-based, thallium flux, high-throughput. Potassium voltage-gated channel subfamily KQT member 1 (Homo sapiens), P51787. CHO-K1 KCNQ1, thallium flux FluxOR fluorescence; stronger effect = higher value. B-score at 10 µM. 0.35% of 310,000 active. AID 2648, 2010;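 active means fluorescence ratio B-score, a plate-corrected score, at least three library SD, with initial intensity B-score within 5 SD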
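Doses: Single concentration per compound, DMSO matched to controls | Test system: KCNQ1-transfected CHO-K1 cells | Timing: 90 min dye loading and 20 min compound exposure, both at room temperature | Measured by: Kinetic FluxOR thallium fluorescence, 10-s 1-Hz baseline, 110-s post-stimulus read | Medium: Assay buffer with matched DMSO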
KCNQ1 inh = inhibitors of human KCNQ1 channel, primary screen, cell-based, thallium flux, high-throughput | AID 2642, 2010 | CHO-K1 KCNQ1, FluxOR thallium flux fluorescence; stronger effect = higher value | B-score at 10 µM | Potassium voltage-gated channel subfamily KQT member 1 (Homo sapiens), P51787 | 1.3% of 310,000 active;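 active means compounds whose thallium flux B-score, printed positive for inhibition, exceeds three library SD while starting fluorescence stays within three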;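 further: channel opened by potassium depolarization with thallium stimulus after 20 min compound exposure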
Mot1-301 SUMO = yeast Mot1-301 growth rescue at high temperature, primary screen, SUMOylation pathway inhibitor project, S. cerevisiae, ATP luminescence, 38.5C; S. cerevisiae Mot1-301 growth rescue; percent above DMSO median, 100 means doubled; growth rescue, % at 18.8 µM; 1% of 320,000 active; AID 2716, 2010;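 active means every valid replicate shows activation above 250% relative to neutral control wells; inactive means the rest, any valid replicate at or below 250%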;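 further: OY570 slx delta 5 strain wells were the positive control but not used for scaling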
AI-2 QS modul = Vibrio harveyi AI-2 quorum sensing modulators, primary screen, JMH597 strain, luminescence/OD600 ratio; Vibrio harveyi JMH597 AI-2 luminescence/OD600 ratio, 9 h; stronger effect = lower value; strain lacks LuxN and CqsS sensors; 0 = neutral-control median; activity change, % at 7.5 µM; 0.4% of 300,000 active; in the data active means activity change below about -75%, passing the limit was not always enough;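 further: luminescence divided by OD600 gain over 9 h not by final OD600 alone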
hERG protect = hERG rescue from dofetilide block, primary screen, cell-based, CHO-hERG, FluxOR thallium flux, dofetilide IC70; Voltage-gated inwardly rectifying potassium channel KCNH2 (Homo sapiens), Q12809; dofetilide IC70 present; activation (rescue from dofetilide block), less the hit threshold, % at 10 µM; 0.51% of 310,000 active; AID 1511, 2009;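 active means activation above the mean of controls blocked by dofetilide plus 5 SD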;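 further: thallium influx through hERG after potassium depolarization seen as dye fluorescence rise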
KCC2 mod = KCC2 cotransporter modulators, thallium flux, primary screen, cell-based, HEK293 KCC2, FluoZin-2 fluorescence, MLSMR; B-score of Tl+ flux slope (higher = more flux/activation; lower = inhibition) at 10 µM; 2.2% of 190,000 active; KCC2 cells, thallium flux FluoZin-2 fluorescence;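 active means thallium flux slope and its plate-corrected score both differing from the plate sample mean at a set confidence after two filtering rounds, in either direction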;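 further: slope of fluorescence scaled to starting intensity during 10 to 20 s after thallium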
Target sequence (Q9H2X9 whole entry, looked up): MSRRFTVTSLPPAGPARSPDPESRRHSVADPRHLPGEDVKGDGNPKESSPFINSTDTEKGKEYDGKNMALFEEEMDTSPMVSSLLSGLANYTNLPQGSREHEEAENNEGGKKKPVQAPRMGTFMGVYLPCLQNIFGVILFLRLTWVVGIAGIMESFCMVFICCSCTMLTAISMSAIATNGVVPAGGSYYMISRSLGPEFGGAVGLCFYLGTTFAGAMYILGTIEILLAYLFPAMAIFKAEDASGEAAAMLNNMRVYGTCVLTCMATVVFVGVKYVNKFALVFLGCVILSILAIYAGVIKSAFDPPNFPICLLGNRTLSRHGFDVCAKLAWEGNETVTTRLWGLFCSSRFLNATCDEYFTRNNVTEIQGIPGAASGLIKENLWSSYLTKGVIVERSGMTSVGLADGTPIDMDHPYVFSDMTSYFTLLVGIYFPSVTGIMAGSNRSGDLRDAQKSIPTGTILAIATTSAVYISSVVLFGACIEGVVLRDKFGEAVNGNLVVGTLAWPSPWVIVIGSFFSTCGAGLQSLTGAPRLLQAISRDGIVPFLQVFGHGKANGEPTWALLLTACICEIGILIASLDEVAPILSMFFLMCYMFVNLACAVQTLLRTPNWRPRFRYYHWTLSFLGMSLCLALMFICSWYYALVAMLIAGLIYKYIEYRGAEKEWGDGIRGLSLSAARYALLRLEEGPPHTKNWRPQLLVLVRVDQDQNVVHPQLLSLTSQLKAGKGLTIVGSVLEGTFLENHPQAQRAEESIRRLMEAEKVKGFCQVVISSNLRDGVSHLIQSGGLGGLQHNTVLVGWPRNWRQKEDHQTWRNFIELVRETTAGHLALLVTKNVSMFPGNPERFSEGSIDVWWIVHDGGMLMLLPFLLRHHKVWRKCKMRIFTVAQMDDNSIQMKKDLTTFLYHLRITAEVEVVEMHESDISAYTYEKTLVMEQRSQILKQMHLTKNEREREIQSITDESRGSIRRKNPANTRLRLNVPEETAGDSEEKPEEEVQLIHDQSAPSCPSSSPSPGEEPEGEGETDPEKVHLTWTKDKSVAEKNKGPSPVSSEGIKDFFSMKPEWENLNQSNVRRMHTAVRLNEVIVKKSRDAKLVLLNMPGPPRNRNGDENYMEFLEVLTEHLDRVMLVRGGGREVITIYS
KCNQ1 inh valid = KCNQ1 potassium channel inhibitors, confirmation, cell-based, Tl flux, duplicate; shares compounds with KCNQ1 inh; KCNQ1 cell line, FluxOR thallium flux fluorescence; inhibition, % at 10 µM; 93% of 1,600 active; AID 588353, 2011;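 active means primary screen active, with duplicate mean exceeding buffer control mean plus 3 SD of buffer wells, cut at about 28% in these data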;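 further: 0% = buffer control ratio and 100% = XE991 inhibitor control ratio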
CHO KCNQ1 ctr = thallium flux effects in parental CHO cells, counter-screen for KCNQ1 inhibitor project, cell-based, Tl flux; parental CHO-K1, FluxOR thallium flux fluorescence ratio; stronger effect = lower value; zero means no signal rise above baseline; fluorescence ratio (Tl flux) at 10 µM; shares compounds with KCNQ1 inh; 21% of 1,600 active;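 active means mean of duplicate thallium-flux fluorescence ratios in parental host cells more than 5 SD below the buffer control mean, cut at about 0.38 in these data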;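 further: ratio is peak minus minimum fluorescence divided by baseline fluorescence; actives read low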
KCNQ1 ephys val = KCNQ1 channel inhibitors, confirmation, orthogonal assay, cell-based, automated electrophysiology; KCNQ1-CHO cells, automated patch clamp current; 20% of 490 active; calls only at 10 µM; shares compounds with KCNQ1 inh;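 active means KCNQ1 current drop exceeding 3 SD of negative control wells, seen in both duplicate runs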;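 further: steady state current during a 2 s step from -80 to +40 mV; negative values mean current inhibition and positive values mean potentiation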
KCNQ2 spec = KCNQ2 channel inhibition, selectivity assay for KCNQ1 inhibitor project, cell-based; shares compounds with KCNQ1 inh; KCNQ2 cells, FluxOR thallium flux fluorescence; inhibition, % at 10 µM; 71% of 1,600 active;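 active means mean percent inhibition of the KCNQ2 thallium signal more than 5 SD above the buffer-only control wells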;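 further: KCNQ2 expressed in CHO cells; 0% = buffer control wells and 100% = XE-991 inhibitor control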
KCNQ1-KCNE1 inh = KCNQ1/KCNE1 channel inhibition, selectivity assay for KCNQ1 inhibitor project, CHO-K1 cells, thallium flux, FluxOR | inhibition, % at 10 µM | shares compounds with KCNQ1 inh | 77% of 1,600 active | FluxOR thallium flux fluorescence;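 active means mean percent inhibition of duplicate wells above the buffer-only control mean plus 3 SD of those controls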;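 further: 0% = buffer only wells and 100% = XE-991 inhibitor control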
Starred values were filed as active, the others as inactive.

Results for Cc1ccc(SCCNC(=S)Nc2ccc(C)c(C)c2)cc1 ?
KCNQ1 act: inactive; KCNQ1 inh: 8*; Mot1-301 SUMO: 2; AI-2 QS modul: 7; hERG protect: -17; KCC2 mod: -0.2; KCNQ1 inh valid: 100*; CHO KCNQ1 ctr: 0.45; KCNQ1 ephys val: inactive; KCNQ2 spec: inactive; KCNQ1-KCNE1 inh: 98%*

What do the screens show for `Cc1cc(-c2ccc(C(C)C)c(S(=O)(=O)N3CCOc4ccccc43)c2)on1`?
KCNQ1 act: inactive; KCNQ1 inh: 7*; Mot1-301 SUMO: 104; AI-2 QS modul: 1; hERG protect: -8; KCNQ1 inh valid: 96*; CHO KCNQ1 ctr: 0.39; KCNQ1 ephys val: inactive; KCNQ2 spec: 83%*; KCNQ1-KCNE1 inh: 107%*

Results for COc1ccc(CCN(C)C(=O)CN2C(=O)NC3(CCCCC3C)C2=O)cc1OC (configuration not stated) ?
KCNQ1 act: inactive; KCNQ1 inh: inactive; Mot1-301 SUMO: -6; AI-2 QS modul: 4; hERG protect: -10

How did Cc1cccc2nc(-c3ccccc3)nc(N[C@@H](CO)c3ccccc3)c12 do in these assays?
KCNQ1 act: inactive; KCNQ1 inh: inactive; Mot1-301 SUMO: 41; AI-2 QS modul: -3; hERG protect: -12; KCC2 mod: 0.2

Results for Cc1csc(NC(=O)Nc2cccc(Cl)c2)n1 ?
KCNQ1 act: inactive; KCNQ1 inh: 6*; Mot1-301 SUMO: -2; AI-2 QS modul: 6; hERG protect: -5; KCC2 mod: 0.8; KCNQ1 inh valid: 70*; CHO KCNQ1 ctr: 0.52; KCNQ2 spec: inactive; KCNQ1-KCNE1 inh: 93%*

What do the screens show for `O=C1C(Cl)=C(N2CCCCCC2)C(=O)N1c1ccc(Br)cc1`?
KCNQ1 act: inactive; KCNQ1 inh: 6*; Mot1-301 SUMO: 9; AI-2 QS modul: 27; hERG protect: -9; KCNQ1 inh valid: 85*; CHO KCNQ1 ctr: 0.4; KCNQ2 spec: 101%*; KCNQ1-KCNE1 inh: 100%*

Results for COc1ccc(CNC(=O)CCS(=O)(=O)c2cc3c(cc2Cl)NC(=O)CO3)cc1 ?
KCNQ1 act: inactive; KCNQ1 inh: inactive; Mot1-301 SUMO: 3; AI-2 QS modul: 15; hERG protect: -9
